Assay results pooled from the literature.
Palmitoyl-protein thioesterase 1: Palmitoyl-protein thioesterase 1 (Homo sapiens, UniProt P50897)
Transmembrane protease serine 6: Transmembrane protease serine 6 (Homo sapiens, UniProt Q8IU80)

Compound	target	read-out	action	technique	concentration	measurement	result
c1coc(CNc2ncnc3[nH]cnc23)c1	Palmitoyl-protein thioesterase 1	enzyme activity	inhibitor	–	125 µM	inhibition	8.93%
N=C(N)NCCC[C@H](NC(=O)[C@@H](NC(=O)[C@H](Cc1cscn1)NC(=O)CCc1ccccc1)C(c1ccccc1)c1ccccc1)C(=O)c1nc2ccccc2s1	Transmembrane protease serine 6	enzyme activity	inhibitor	–	0.1 µM	remaining activity	65%
COc1cc(-c2cncc3c2CN(C)Cc2cc(N4CCNCC4)ccc2-3)cc(OC)c1OC	Muscle, skeletal receptor tyrosine-protein kinase (MUSK, Homo sapiens, UniProt O15146)	enzyme activity	inhibitor	–	1 µM	remaining activity	113%
O=C([O-])CCCCCCCNC(=O)c1ccccc1O.[Na+]	Palmitoyl-protein thioesterase 1	enzyme activity	inhibitor	–	125 µM	inhibition	9.21%
C=CC(=O)N1CCC(COCC(=O)N2CCN(c3nc(-c4cnc(N)nc4C(F)F)nc(N4CCOC[C@@H]4C)n3)CC2)CC1	Ribosomal protein S6 kinase alpha-2, C-terminal kinase domain (RPS6KA2, Homo sapiens, UniProt Q15349)	binding	–	competition with immobilised ligand	1 µM	remaining binding	90%
N=C(N)NCCC[C@H](NC(=O)[C@H](CC1CCCCC1)NC(=O)[C@H](Cc1cscn1)NC(=O)CCc1ccccc1)C(=O)c1nc2ccccc2s1	Transmembrane protease serine 6	enzyme activity	inhibitor	–	0.1 µM	remaining activity	6%
CNc1ncc2c(/C=C/C(=O)N3CCC(OC)CC3)nn(Cc3cccc(C(F)(F)F)c3)c2n1	Epidermal growth factor receptor (EGFR, Homo sapiens, UniProt P00533)	enzyme activity	inhibitor	radiometric	1 µM	remaining activity	108%
CC(C)(C)[C@H](NC(=O)[C@H](Cc1cscn1)NC(=O)CCc1ccccc1)C(=O)N[C@@H](CCCNC(=N)N)C(=O)c1nc2ccccc2s1	Transmembrane protease serine 6	enzyme activity	inhibitor	–	0.1 µM	remaining activity	55%
Cc1cc([C@@H](C)Nc2ccccc2C(=O)O)c2nc(N3CCC(F)(F)CC3)c(C#N)c(=O)n2c1	SRSF protein kinase 3 (SRPK3, Homo sapiens, UniProt Q9UPE1)	binding	–	competition with immobilised ligand	10 µM	remaining binding	96%
